In the library only some 1.2% were active in any assay of this set; here they are far more common.
TbHK1 inh: blocks Trypanosoma brucei hexokinase 1 activity | recombinant TbHK1, G6PDH-coupled NADH A340 | inhibition, % at 10 µM | 220,000 tested, 0.11% active | AID 1430;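 active means inhibition of 50% or more in the single-dose primary screen; inactive means inhibition below 50%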
PfGluPho inh: PfG6PD (Plasmodium falciparum) enzyme inhibition; AID 504690; 350,000 tested, 0.78% active; inhibition, % at 20 µM; PfGluPho enzyme, NADPH resazurin-diaphorase fluorescence;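 active means inhibition reaching at least a set limit at 20 µM in the primary screen, cut at about 59% in these data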;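 further: 0% = DMSO wells with substrate and 100% = DMSO wells lacking glucose-6-phosphate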
HKDC1 inh: inhibitors of human hexokinase HKDC1; Q2TB90; recombinant HKDC1, G6PDH/diaphorase resazurin coupled fluorescence; inhibition, % at 20 µM; 340,000 tested, 0.16% active; AID 493160;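 active means inhibition above about 35% when tested at 20 µM, limit read from the data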;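 further: plate controls were DMSO wells with enzyme for no effect and DMSO wells lacking enzyme for full effect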
Target sequence (Q2TB90 whole entry, looked up): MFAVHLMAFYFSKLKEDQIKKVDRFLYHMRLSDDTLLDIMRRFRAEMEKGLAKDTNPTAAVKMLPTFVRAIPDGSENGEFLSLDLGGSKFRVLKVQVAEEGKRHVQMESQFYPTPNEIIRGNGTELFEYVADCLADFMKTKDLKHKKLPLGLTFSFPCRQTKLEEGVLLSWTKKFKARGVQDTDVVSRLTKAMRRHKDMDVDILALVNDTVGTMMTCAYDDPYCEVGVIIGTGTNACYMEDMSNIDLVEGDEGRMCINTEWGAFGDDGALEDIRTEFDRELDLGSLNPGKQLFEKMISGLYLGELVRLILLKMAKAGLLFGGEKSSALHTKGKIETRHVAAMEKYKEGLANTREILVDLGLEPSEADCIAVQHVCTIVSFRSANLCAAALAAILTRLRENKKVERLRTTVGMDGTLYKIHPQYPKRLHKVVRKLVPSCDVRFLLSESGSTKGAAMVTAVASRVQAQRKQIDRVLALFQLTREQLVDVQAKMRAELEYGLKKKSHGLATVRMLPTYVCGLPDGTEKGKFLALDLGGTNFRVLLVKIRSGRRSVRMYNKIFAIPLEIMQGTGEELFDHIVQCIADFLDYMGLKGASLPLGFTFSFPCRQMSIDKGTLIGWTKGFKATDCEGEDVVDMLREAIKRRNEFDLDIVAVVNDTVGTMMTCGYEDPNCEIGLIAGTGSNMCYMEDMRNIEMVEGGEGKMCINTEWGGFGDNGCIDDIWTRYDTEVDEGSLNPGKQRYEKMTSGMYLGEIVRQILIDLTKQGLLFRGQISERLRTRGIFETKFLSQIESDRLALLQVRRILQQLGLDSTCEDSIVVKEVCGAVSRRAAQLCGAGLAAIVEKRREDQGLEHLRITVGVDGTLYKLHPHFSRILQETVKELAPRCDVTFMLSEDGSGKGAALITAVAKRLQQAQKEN
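Test system: HK5 enzyme. Quantity: 5 µg/mL HK5 final. Reagent: glucose and ATP substrates. Schedule: 90 min reaction incubation at room temperature, dark. Technique: resazurin-to-resorufin fluorescence via G6PDH and diaphorase coupling, 525/613 nm. Control set: DMSO wells with and without enzyme mix.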
G6PDH counter: L. mesenteroides G6PDH inhibition counter-screen. Purified L. mesenteroides G6PDH, diaphorase/resazurin coupled fluorescence, 45 min. inhibition, % at 5 µM. 200,000 tested, 0.12% active; in the data active means inhibition above about 50%
Diaph inh CS: inhibits diaphorase or chemically oxidizes, flagging diaphorase assay artifacts; diaphorase resazurin-to-resorufin fluorescence, NADH, 16 min; bacterial (C. kluyveri) enzyme, not human; inhibition, % at 20 µM; 190,000 tested, 0.69% active;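 active means primary screen inhibition at 20 µM above a set limit, cut at about 50% in these data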;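 further: plate controls were DMSO with full reaction for no effect and wells lacking NADH for full effect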
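Test system: diaphorase enzyme from Clostridium kluyveri; amount: diaphorase at 0.14 U/mL in enzyme working solution; detection: fluorescence of resorufin formed from resazurin, Ex 544/Em 590 nm; times: reaction incubation of 16 min at room temperature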
HKDC1 act conf: confirmation of human HKDC1 activators; shares compounds with HKDC1 inh; recombinant HKDC1, G6PDH/diaphorase resazurin fluorescence; active compounds read low; inhibition, % at 20 µM; 740 tested, 14% active; AID 504708;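 active means inhibition at or below a set negative limit, negative inhibition meaning the enzyme was activated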
Starred values were filed as active, the others as inactive; / = no result given.

SMILES | TbHK1 inh | PfGluPho inh | HKDC1 inh | G6PDH counter | Diaph inh CS | HKDC1 act conf
COc1ccc(C2=CC3=C(Br)C(=O)C(C)(OC(=O)C4CCCC4)C(=O)C3=CO2)cc1 (stereo not drawn) | -15 | 16 | 53* | / | / | -18
COc1cc(Cc2cc(OC)c(O)c(OC)c2)cc(OC)c1O | / | 48 | / | / | / | /
Cc1ccc2cc(CN(Cc3ccc4c(c3)OCO4)Cc3nnnn3Cc3ccco3)c(=O)[nH]c2c1 | -9 | 0 | -3 | 8 | 21 | /
COc1ccc(-c2nc3c(C(=O)NCCN(C)C)cccc3c3ccccc23)cc1 | / | 47 | 39* | / | / | 37
CC(=O)NC1C(=O)N(CCN2CCOCC2)c2ccc(Cl)cc21 (stereo not drawn) | / | 12 | 82* | / | / | 61
COc1ccccc1N(CC(=O)N/N=C/c1ccc(SC)cc1)S(C)(=O)=O | -22 | -16 | 15 | 3 | 14 | /
O=C1C(Cl)=C(N2CCCCC2)C(=O)C(Cl)=C1c1cnc(N2CCCCC2)s1 | -4 | 88* | 70* | 34 | 62* | 49
COC1=CC(=O)c2ccccc2C1=O | / | -94 | 3 | / | / | /
CCOP(=O)(c1ccc(N(C)C)cc1)C(O)c1ccc(OC)cc1 (stereo not drawn) | / | -2 | 56* | / | / | -21
C=CCn1c(C)c(C(C)=O)c(N2CCN(c3ccccc3)CC2)nc1=S | -4 | 28 | -7 | 2 | 15 | /
COC(=O)CN(c1ccc(C)c(Cl)c1)S(C)(=O)=O | 4 | 6 | 3 | 38 | 14 | /
CC(=O)C1=C(c2ccccc2)NC(=S)NC1c1ccc(O)c(O)c1 (stereo not drawn) | -7 | -15 | 14 | 23 | 29 | /
COCCNC(=O)C[C@@H]1C[C@H]2c3cc(NC(=O)Nc4ccc(F)cc4)ccc3O[C@H]2[C@H](CO)O1 | / | -10 | / | / | / | /
CCN(CC)C(=O)[C@H]1C[C@H](CC(=O)NCc2ccc(OC)c(OC)c2)C(=O)N2CCc3c([nH]c4cc(-c5ccco5)ccc34)[C@]12C | / | 13 | 20 | / | / | /
CCc1cccc(OCCn2nc(C(=O)O)c3ccccc3c2=O)c1 | -1 | 32 | 0 | 8 | 11 | /
CCC(CN(C)C)Oc1cc(NCc2ccccc2)c2ncn(C(C)C)c2c1 (stereo not drawn) | / | 58 | 21 | / | / | /
Clc1ccc2nc(-c3ccccc3)c(Cc3ccccc3)n2c1 | / | 19 | / | / | / | /
O=C(N/N=C/c1ccccc1OC(=O)c1ccc2c(c1)OCO2)c1ccccc1 | 10 | 14 | -48 | 0 | 18 | -18
COc1ccc(-c2cc3ccccc3[nH]2)cc1 | -19 | 16 | 39* | / | / | 31
CCOc1ccc(N(CC(=O)NC2CCCCC2)C(=O)CCC(=O)Nc2nc(C)cs2)cc1 | / | 6 | 4 | / | / | /
O=S(=O)(c1ccc(NC(=S)NN=C(Cc2ccccc2)Cc2ccccc2)cc1)N1CCOCC1 | -6 | 29 | -47 | 2 | 28 | -44*
O=C(NCC1CCN(S(=O)(=O)c2ccccc2)CC1)Nc1ccccc1 | 0 | 10 | -3 | / | / | /
CC(=O)C1=C(c2ccccc2)N(C(C)=O)n2c(C)nnc2S1 | -2 | -3 | -315 | 6 | 12 | -125*
NNC(=O)CSc1cccc2cccnc12 | -8 | 4 | -10 | -5 | 0 | /
CCc1ccc(C2=NNC(=Nc3cccc(S(=O)(=O)N(C)C)c3)SC2)cc1 | -12 | 0 | -177 | 5 | 11 | -141*
SMILES | TbHK1 inh | PfGluPho inh | HKDC1 inh | G6PDH counter | Diaph inh CS | HKDC1 act conf
CC1C/C(=C\c2cccnc2)C(=O)/C(=C/c2cccnc2)C1 (stereo not drawn) | -14 | 4 | 40* | -9 | 0 | 23
S=C(NCc1ccccn1)NN=Cc1ccccn1 | / | 52 | -44 | / | / | -45*
COC(=O)c1sc(NC(=O)CSc2nc3nc(C)cc(C)n3n2)c(C(=O)OC)c1C | / | 44 | 35* | / | / | 26
CC(=O)NC1C(=O)N(CCN2CCOCC2)c2ccc(C)cc21 (stereo not drawn) | / | 17 | 86* | / | / | 70
N#Cc1c(-c2cccnc2)c2c([nH]c1=S)CCCC2 | 3 | 58 | 6 | -4 | 25 | /
COc1cccc2c(SCC(=O)N/N=C/c3ccc(O)cc3O)cc(C)nc12 | -9 | -29 | -25 | -12 | 10 | /
CCOc1ccc(-n2c(C)cc(C(=O)CCl)c2C)cc1 | -3 | 8 | 35 | -2 | 10 | 28
NNc1ncnc2sc3c(c12)CCC3 | 1 | 2 | -102 | 1 | 2 | -5
CC(C)[C@H](NC(=O)c1cccc(CN(Cc2ccccc2)C(=O)c2ccccc2)c1)C(=O)O | / | -9 | -1 | / | / | /
CSc1nc(N(C)CCO)c2sc3nc(-c4ccco4)c4c(c3c2n1)CCC4 | 10 | 11 | 47* | 6 | 20 | -18
Cc1cn([C@H]2C[C@H](O)[C@@H](CNS(=O)(=O)N3CCCC3)O2)c(=O)[nH]c1=O | / | -1 | / | / | / | /
COC(=O)c1ccc(NC(=O)CSc2n[nH]c(-c3ccncc3)n2)cc1 | -2 | 38 | 36* | -18 | 32 | 43
CC(=O)Oc1cccc2c1C(=O)C1CC=CC(OC(C)=O)C1C2=O (stereo not drawn) | / | -373 | -45 | / | / | -66*
O=C(N/N=C1/C(=O)c2cccc3cccc1c23)c1ccc(Cl)cc1 | -19 | 26 | 43* | 4 | 68* | -2
O=C(/C=C/c1cccs1)Nc1nc(-c2ccccc2)cs1 | -4 | 9 | -3 | -70 | 17 | /
C#CCN(Cc1ccco1)C(=O)c1cc(COc2cccc3cccnc23)on1 | / | 7 | / | / | / | /
Cn1c2ccccc2c2nnc(SCN3C(=O)c4ccccc4C3=O)nc21 | / | / | / | 0 | 28 | /
O=C(CSc1nnc(NC2CCCCC2)s1)Nc1ccc2c(c1)C(=O)c1ccccc1C2=O | -5 | 2 | -1 | 8 | 44 | /
Cc1coc2c(C)c3oc(=O)c(CCC(=O)N[C@H](C(=O)O)C(C)C)c(C)c3cc12 | / | -4 | / | / | / | /
COc1ccccc1S(=O)(=O)Nc1ccc2cn[nH]c2c1 | 1 | -8 | -7 | 5 | 9 | /
CC(=O)n1cc(N(C(=O)CCl)c2ccc(Cl)cc2)c2ccccc21 | -8 | -1 | 58* | / | / | 33
CC(CCc1ccccc1)NC(=O)CN1CCN(Cc2ccccc2)C1=O (stereo not drawn) | 1 | 4 | -6 | 4 | 21 | /
Nc1nonc1C(=O)NCCNC(=O)c1cccc(Cl)c1 | / | -5 | 0 | / | / | /
COc1ccccc1CNC(=O)CN1C(=O)NC2(CCCc3ccccc32)C1=O (stereo not drawn) | / | 1 | -4 | / | / | /
O=C(NCc1ccccn1)c1ccc(NS(=O)(=O)c2ccccc2)cc1 | / | -5 | -1 | / | / | /
O=C(C[C@@H]1C[C@H]2c3cc(NC(=O)C4CCC4)ccc3O[C@H]2[C@@H](CO)O1)NCc1ccc(-c2ccccc2)cc1 | / | -1 | / | / | / | /
Cc1ccc(-n2c3nc(=O)[nH]c(=O)c-3cc3cc([N+](=O)[O-])ccc32)cc1 | -8 | 38 | 49* | -4 | 74* | 56
CCOc1ccc(C(=O)Nc2nnc(S(=O)(=O)N(C)Cc3ccco3)s2)cc1 | / | -6 | -3 | / | / | /
NC(=O)c1ccc(SCC(=O)OCC(=O)NCc2ccco2)c([N+](=O)[O-])c1 | / | 12 | 5 | / | / | /
COc1cc(/C=N/O)cc(Br)c1OC | -2 | 7 | -3 | 5 | 12 | /

Compound activity from PubChem.
